Screening data from PubChem BioAssay.
The list is not random: actives were taken first. Their share in the collection is about 1.8%.
CHRM4 antagonist: CHRM4 antagonism in calcium assay; 360,000 tested, 0.73% active; CHO-hM4 cells, ACh EC80, Fluo-8 calcium fluorescence; P08173; inhibition, % at 3 µM; AID 624125;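 active = inhibition above its plate's cutoff, the mean inhibition of sample wells plus 3 SD, cut at about 27% in these data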;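 also: 0% = acetylcholine EC80 with DMSO and 100% = DMSO without agonist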
Target sequence (P08173 whole entry, looked up): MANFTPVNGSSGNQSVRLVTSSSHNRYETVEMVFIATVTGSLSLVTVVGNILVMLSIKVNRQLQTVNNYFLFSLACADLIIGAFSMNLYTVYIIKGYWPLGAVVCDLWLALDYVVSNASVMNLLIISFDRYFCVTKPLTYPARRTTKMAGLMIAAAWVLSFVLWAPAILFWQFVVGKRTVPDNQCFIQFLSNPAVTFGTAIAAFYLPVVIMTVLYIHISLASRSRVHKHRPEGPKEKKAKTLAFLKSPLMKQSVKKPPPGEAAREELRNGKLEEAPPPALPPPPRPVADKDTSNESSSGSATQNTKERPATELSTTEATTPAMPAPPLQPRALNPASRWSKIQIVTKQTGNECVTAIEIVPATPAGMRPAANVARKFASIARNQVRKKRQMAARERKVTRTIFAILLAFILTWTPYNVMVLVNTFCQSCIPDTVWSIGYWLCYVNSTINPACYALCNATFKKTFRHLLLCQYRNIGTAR
M5 PAM: positive allosteric modulators of human muscarinic M5 receptor; AID 624038; 360,000 tested, 0.3% active; CHO-K1 hM5, Fluo-8 calcium, ACh EC20 PAM; 0% = ACh EC20, 100% = ACh EC100; activation, % at 3 µM; P08912;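 active = activation above the run cutoff, the mean activation of all test compounds plus 3 SD, cut at about 18% in these data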
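system = human M5 receptor in CHO-K1 cells | reagent = EC20 acetylcholine as agonist stimulus | compound dosing = single-point, 3 µM nominal | incubation = Fluo-8 loading 80 min at 37 °C plus 30 min room temperature | detection = Fluo-8 calcium dye fluorescence, kinetic read | benchmarks = low control EC20 acetylcholine (0%), high control EC100 acetylcholine (100%)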
CHRM4 agonist: CHRM4 agonism in calcium assay. CHO-K1 hM4/Gqi5, Fluo-8 calcium fluorescence; vehicle 0%, full acetylcholine response 100%. 360,000 tested, 0.14% active. AID 624127. activation, % at 3 µM;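 active = activation above the run mean over all test wells plus 3 SD, cut at about 32% in these data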;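 also: peak over basal fluorescence ratio per well then scaled between controls; 0% = DMSO wells and 100% = acetylcholine at EC100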
CHRM4 PAM: potentiates acetylcholine response at human M4 receptor | CHO-K1 hM4/Gqi5, Fluo-8 calcium fluorescence, ACh EC20; 0% = ACh EC20, 100% = maximal ACh | 360,000 tested, 0.4% active | activation, % at 3 µM;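 active = activation above its plate's cutoff, the mean activation of sample wells plus 3 SD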
CHRM5 agonist: agonists of human muscarinic M5 receptor (CHRM5); AID 624037; P08912; activation, % at 3 µM; CHO-K1 hM5 cells, Fluo-8 calcium fluorescence; 0% DMSO wells, 100% maximal acetylcholine response; 360,000 tested, 0.19% active;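 active = activation above the run's mean over test compounds plus 3 SD, cut at about 23% in these data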;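 also: signal is peak over basal fluorescence ratio across the kinetic read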
CHRM5 antagonist: antagonists of human muscarinic M5 receptor (CHRM5); P08912; CHO-hM5 cells, Fluo-8 calcium fluorescence, ACh EC80; inhibition, % at 3 µM; 360,000 tested, 0.59% active; AID 624040;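 active = inhibition above a per-plate cutoff, the mean of that plate's test compounds plus 3 SD, cut at about 27% in these data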;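 also: 0% = acetylcholine EC80 with DMSO and 100% = DMSO without agonist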
* = called active by the depositor; ! = not confirmed by another sample.

SMILES | CHRM4 antagonist | M5 PAM | CHRM4 agonist | CHRM4 PAM | CHRM5 agonist | CHRM5 antagonist
COc1ccccc1CNC(=O)C1=CCN(S(=O)(=O)c2ccc(C)cc2)CC1 | 24 | 19* | 2 | 5 | 1 | -1
CCCOc1ccccc1Cn1c(=O)oc2ccccc21 | 4 | -2 | -2 | 2 | -12 | 7
CC(=O)Nc1cccc(NC(=O)c2cc(-c3cccnc3)nc3ccc(Br)cc23)c1 | 31* | -18 | 27 | -12 | 6 | 16
O=[N+]([O-])c1ccc(/C=C/C2=NN(c3ccccc3)C(c3ccco3)C2)cc1 (centres undefined) | 16 | -13 | 15 | -9 | 43* | 42*
CC[N+](C)(C)CC/C=C1/c2ccccc2Sc2ccc(Cl)cc21 | 96* | -35 | 1 | -17 | -20 | 99*
CC(C)Cc1ccc(C(C)NC(=O)c2ccc(=O)[nH]c2)cc1 (centres undefined) | 9 | -13 | 22 | -15 | 25* | 10
O=C1C=CC(=O)N1c1cccc(-c2ccccc2)c1 | 42* | -16 | 16 | -49 | -2 | 2
CC(=O)c1ccc(NC(=O)CSc2ccc3nnc(-c4cccnc4)n3n2)cc1 | -4 | -3 | 1 | 1 | -1 | 0
O=C(NC1CCCC1)C1CC(O)CN1C(=O)Nc1ccccc1 (centres undefined) | 0 | -4 | 1 | -5 | -3 | 13
CCCCOc1ccc(C(=O)NCCN2CCC(n3c(=O)[nH]c4ccccc43)CC2)cc1 | 59* | -11 | 13 | -15 | -2 | 9
CCOc1ccc(/C=N\NC(=O)CC(=O)NCCc2ccccc2)cc1 | 5 | 6 | 0 | -3 | -4 | -1
Cc1ccc(NN2C(=O)C=C(c3ccccc3)C2=O)cc1 | 35* | 9 | 5 | -16 | 15 | 14
CCN(CC)c1ccc(C2C(C(=O)OCCOC(C)C)=C(C)NC3=C2C(=O)CCC3)cc1 (centres undefined) | 33* | -21 | 1 | -20 | -7 | 25
Cc1ccc2[nH]c(=O)c3cc(C(=O)NCCC(C)C)sc3c2c1 | 3 | 2 | 0 | 0 | -4 | 3
CN1\C(=C/C=C/C=C/C=[N+](C)C)C(C)(C)c2ccccc21 | 21 | -9 | 8 | -14 | 38* | 9
CCN(CC)CC(=O)N1c2ccccc2Sc2ccccc21 | 84* | -18 | 1 | -18 | -5 | 92*
C[C@@H]1CN([C@@H](C)CO)C(=O)CCCn2cc(nn2)CO[C@H]1CN(C)S(=O)(=O)c1ccccc1F | -7 | 0 | 0 | 2 | 1 | 11
O=C(N1CCCCC1)N1CCN(S(=O)(=O)c2ccccc2)CC1 | 0 | 4 | 1 | 1 | -1 | -3
CCOC(=O)C1CCCN(C(=O)COc2ccccc2O)C1 (centres undefined) | 3 | -29 | 4 | -3 | 49* | 3
COc1ccc(CNC(=O)CN(C(=O)c2csnn2)c2cccc(C(C)=O)c2)cc1 | 1 | 5 | 0 | 1 | 0 | -2
Cc1ccc(S(=O)(=O)N(C)C[C@H]2OCc3cnnn3CCCC(=O)N([C@@H](C)CO)C[C@H]2C)cc1 | -11 | 4 | 0 | -2 | 0 | -11
Cc1sc2ncnc(NCC3COc4ccccc4O3)c2c1C (centres undefined) | 32* | -17 | 11 | -12 | 1 | 38*
CCc1nc2ccc(C(=O)NC(C)(C)C)cn2c1N(CC)Cc1cccc(Br)c1 | -10 | -5 | -1 | -3 | -1 | -4
Cc1ccccc1C(=O)NNc1ncnc2c1cnn2C | 13 | -8 | 0 | -15 | 2 | 17
C=C(C)COc1ccc2c(C)c(CCC(=O)NC3CC3)c(=O)oc2c1 | -8 | -2 | 12 | 4 | 9 | -9
SMILES | CHRM4 antagonist | M5 PAM | CHRM4 agonist | CHRM4 PAM | CHRM5 agonist | CHRM5 antagonist
CC(Cc1c[nH]c2ccccc12)C(=O)NCc1ccco1 (centres undefined) | -5 | -5 | 1 | 0 | -3 | 15
CN(C)CC#CCC(O)(c1ccccc1)c1ccccc1 | 24 | -31 | 0 | -50 | -19 | 24
O=C(c1ccc2c(c1)OCO2)C1CCCN(Cc2ccc(OC(F)F)cc2)C1 (centres undefined) | 33* | -14 | 9 | -15 | -6 | 6
Cc1c(C(=O)N2CCCC(C)(C(=O)NS(=O)(=O)C3CC3)C2)oc2ccccc12 (centres undefined) | -6 | -5 | -1 | 7 | -1 | 5
CNS(=O)(=O)c1ccc(NC(=O)C2c3ccccc3Oc3ccccc32)cc1 | 3 | -1 | 5 | -6 | 11 | 7
C[C@@H]1CN(Cc2nc(-c3cccs3)no2)C[C@H](C)O1 | 27* | -10 | 1 | 4 | -1 | 11
Cc1ccc(CN(C)C(=O)CN2C(=O)NC(c3ccccc3)(c3ccccc3)C2=O)c(C)c1 | 11 | -8 | 2 | -2 | -6 | 18
CCOC(=O)N1CCN(C(=O)c2ccc(CS(=O)c3cccc(C)c3)o2)CC1 (centres undefined) | -3 | 1 | 1 | 4 | 1 | 7
COc1ccc(S(=O)(=O)NC2CC(C)(C)NC(C)(C)C2)cc1 | -2 | -2 | 1 | 4 | -6 | 7
C[C@@H]1CCCCO[C@@H](CN(C)C(=O)CCCN(C)C)[C@@H](C)CN([C@H](C)CO)C(=O)c2cc(N(C)C)ccc2O1 | 9 | 4 | 1 | -7 | 3 | -5
O=C(Nc1ccc(-c2nc3ccc(NC(=O)c4cccs4)cc3[nH]2)cc1)c1cccs1 | 46* | -14 | 5 | -22 | 0 | 27*
c1ccc2c(c1)Cn1nnnc1-2 | 4 | 18* | 0 | 12 | 1 | -8
O=C(NC1CCSc2ccccc21)c1cccc(OC(F)F)c1 (centres undefined) | -9 | 0 | 2 | 1 | -6 | -3
COC(=O)c1cc(Sc2cccc(Cl)c2Cl)ccn1 | -5 | 21* | 3 | -1 | 0 | 5
CC1(C(=O)NS(=O)(=O)c2cccc(Cl)c2)CCN1C(=O)Cc1ccc(Cl)cc1Cl (centres undefined) | -10 | -2 | 0 | -1 | 0 | -4
CC(C)c1ccc(NC(=O)C2(C)Cc3c(-c4ccc(N(C)C)cc4)ccnc3O2)cc1 (centres undefined) | -5 | 0 | -1 | 0 | -1 | -4
CN(C)c1ccc(/C=N/NC(=S)NCc2ccccc2)cc1 | -9 | -7 | 1 | -4 | -5 | 2
CCC(C)Sc1cc(-c2nc3ccc(C)cn3c2NCc2ccccc2)ccc1OC (centres undefined) | 72* | -39 | 15 | -13 | -2 | 29*!
